# Tested on: Nucleic Acid
# Assay: Apparent equilibrium constant for binding to calf thymus DNA by competitive displacement fluorometric assay
# Assay type: functional
# Details: Bos taurus
row,SMILES,K app [M⁻¹]
1,O=C1c2c(O)ccc(O)c2C(=O)c2c(NCCNCCO)ccc(NCCNCCO)c21,3.41e+08

# Tested on: HT-29
# Assay: Concentration required to inhibit cell growth by 50% in vitro against Human colon adenocarcinoma cell line
# Assay type: functional, cell-based
# Details: not given
# In short: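 HT29 cells seeded at 2.5×10^4 cells/mL and exposed to drug continuously for 144 h. Assays run in triplicate.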
row,SMILES,IC50 [nM]
1,O=C(NCCNCCO)c1ccc2c3c(c4ccccc4nc13)NN2CCN1CCCCC1,560
2,CN(C)CCNC(=O)c1ccc2c3c(c4cc([N+](=O)[O-])ccc4nc13)NN2CCN1CCCC1,360
3,CN(C)CCNC(=O)c1ccc2c3c(c4cc([N+](=O)[O-])ccc4nc13)NN2CCN1CCCCC1,31
4,COc1ccc2c(c1)-c1nn(CCN3CCCCC3)c3ccc(C(=O)NCCN(C)C)c(c13)N2,260
5,COc1ccc2c(c1)-c1nn(CCN(C)C)c3ccc(C(=O)NCCN(C)C)c(c13)N2,120
6,O=C(NCCN1CCCCC1)c1ccc2c3c(c4ccccc4nc13)NN2CCN1CCCCC1,450
7,COc1ccc2c(c1)-c1nn(CCN3CCCC3)c3ccc(C(=O)NCCN(C)C)c(c13)N2,400
8,COc1ccc2c(c1)-c1nn(CCCN(C)C)c3ccc(C(=O)NCCN(C)C)c(c13)N2,490
9,O=C(NCCNCCO)c1ccc2c3c(c4ccccc4nc13)NN2CCN1CCCC1,1700
10,CN(C)CCNC(=O)c1ccc2c3c(c4cc(N)ccc4nc13)NN2CCN1CCCCC1,170
11,CN(C)CCNC(=O)c1ccc2c3c(c4cc(O)ccc4nc13)NN2CCN1CCCCC1,630
12,CN(C)CCNC(=O)c1ccc2c3c(c4cc(O)ccc4nc13)NN2CCN1CCCC1,910
13,CN(C)CCCN1Nc2c3cc(O)ccc3nc3c(C(=O)NCCN(C)C)ccc1c23,1800

# Continued, values first:
row,IC50 [nM],SMILES
1,210,CN(C)CCNC(=O)c1ccc2c3c(c4ccccc4nc13)NN2CCN1CCCCC1
2,410,CCN(CC)CCNC(=O)c1ccc2c3c(c4ccccc4nc13)NN2CCN(CC)CC
3,190,CN(C)CCNC(=O)c1ccc2c3c(c4ccccc4nc13)NN2CCN1CCCC1
4,600,CN(C)CCCNC(=O)c1ccc2c3c(c4ccccc4nc13)NN2CCN(C)C
5,3.9,CN(C)CCNC(=O)c1ccc2c3c(c4cc([N+](=O)[O-])ccc4nc13)NN2CCN(C)C
6,910,CN(C)CCNC(=O)c1ccc2c3c(c4cc(N)ccc4nc13)NN2CCN(C)C
7,2300,CN(C)CCCNC(=O)c1ccc2c3c(c4ccccc4nc13)NN2CCCN(C)C
8,560,CN(C)CCN1Nc2c3ccccc3nc3c(C(=O)NCCNCCO)ccc1c23
9,210,CN(C)CCNC(=O)c1ccc2c3c(c4ccccc4nc13)NN2CCN(C)C
10,600,CN(C)CCNC(=O)c1ccc2c3c(c4cc(O)ccc4nc13)NN2CCN(C)C
11,300,CN(C)CCN1Nc2c3ccccc3nc3c(C(=O)NCCN)ccc1c23
12,250,CN(C)CCCN1Nc2c3ccccc3nc3c(C(=O)NCCN(C)C)ccc1c23
